According to ChEMBL document CHEMBL1135421, “2-(Anilinomethyl)imidazolines as alpha1 adrenergic receptor agonists: the discovery of alpha1a subtype selective 2'-alkylsulfonyl-substituted analogues” (J Med Chem, 2002):
Several values for one entry are separate records, joined by “and”; a condition that tells them apart may be missing. Equal values may be shown once.

Experiments:
[1] = target: T1, Alpha-2A adrenergic receptor (Homo sapiens, UniProt P08913); test: Agonist potency at Alpha-2A stably expressed in CHO cells.; format: functional, cell-based
T1 sequence (P08913 whole entry): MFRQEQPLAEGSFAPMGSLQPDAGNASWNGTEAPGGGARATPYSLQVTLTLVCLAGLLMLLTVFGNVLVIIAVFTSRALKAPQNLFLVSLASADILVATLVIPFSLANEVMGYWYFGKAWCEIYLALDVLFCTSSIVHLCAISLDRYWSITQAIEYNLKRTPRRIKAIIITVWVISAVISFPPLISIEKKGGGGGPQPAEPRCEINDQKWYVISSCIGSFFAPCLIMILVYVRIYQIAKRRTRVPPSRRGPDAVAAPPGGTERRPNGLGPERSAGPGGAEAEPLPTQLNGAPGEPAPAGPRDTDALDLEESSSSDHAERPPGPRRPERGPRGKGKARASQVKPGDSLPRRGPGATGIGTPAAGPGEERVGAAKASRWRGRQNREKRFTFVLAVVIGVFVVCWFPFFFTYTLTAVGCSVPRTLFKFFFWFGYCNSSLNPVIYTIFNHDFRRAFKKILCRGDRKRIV

[2] = target: T2, Alpha-1A adrenergic receptor (Homo sapiens) (UniProt P35348); test: Efficacy as % of the maximal effect observed for nonselective agonist phenylephrine in rat-1 fibroblasts expressing human Alpha-1 adrenergic receptor; format: functional
T2 sequence (whole entry): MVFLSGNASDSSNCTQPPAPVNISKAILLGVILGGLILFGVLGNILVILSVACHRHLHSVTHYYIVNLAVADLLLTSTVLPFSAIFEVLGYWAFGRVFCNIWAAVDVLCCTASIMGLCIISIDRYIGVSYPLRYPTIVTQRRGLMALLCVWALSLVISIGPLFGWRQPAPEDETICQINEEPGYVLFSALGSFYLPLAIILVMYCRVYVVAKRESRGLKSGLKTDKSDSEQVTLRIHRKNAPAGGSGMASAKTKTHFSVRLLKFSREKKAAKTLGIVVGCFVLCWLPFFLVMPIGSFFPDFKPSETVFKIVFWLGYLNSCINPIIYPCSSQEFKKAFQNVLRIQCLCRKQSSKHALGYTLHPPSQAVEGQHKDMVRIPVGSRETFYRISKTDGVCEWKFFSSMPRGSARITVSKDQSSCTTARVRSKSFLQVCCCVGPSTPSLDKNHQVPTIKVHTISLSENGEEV
How it was run: (§1)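 Rat-1 fibroblasts expressing human α1a/α1b/α1d, grown in DMEM with 10% heat-inactivated FBS and 0.6 mg/mL G418, plated 6000 cells/well and cultured 48 h at 37 °C. Loaded 2 h at 37 °C with Calcium Green (4 μM), 0.2% pluronic acid and 2.5 mM probenecid in HEPES buffer pH 7.4. FLIPR read at room temperature: 10 s baseline, then 50 s after compound. 11-point curves as % of 40 μM phenylephrine response, top concentration typically 5 μM.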

[3] = target: T3, Alpha-2C adrenergic receptor (Homo sapiens) (UniProt P18825); test: Efficacy as percentage of the maximal effect observed for nonselective agonist UK-14304 in CHO cells expressing human Alpha-2C adrenergic receptor; format: functional, cell-based
T3 sequence (whole entry): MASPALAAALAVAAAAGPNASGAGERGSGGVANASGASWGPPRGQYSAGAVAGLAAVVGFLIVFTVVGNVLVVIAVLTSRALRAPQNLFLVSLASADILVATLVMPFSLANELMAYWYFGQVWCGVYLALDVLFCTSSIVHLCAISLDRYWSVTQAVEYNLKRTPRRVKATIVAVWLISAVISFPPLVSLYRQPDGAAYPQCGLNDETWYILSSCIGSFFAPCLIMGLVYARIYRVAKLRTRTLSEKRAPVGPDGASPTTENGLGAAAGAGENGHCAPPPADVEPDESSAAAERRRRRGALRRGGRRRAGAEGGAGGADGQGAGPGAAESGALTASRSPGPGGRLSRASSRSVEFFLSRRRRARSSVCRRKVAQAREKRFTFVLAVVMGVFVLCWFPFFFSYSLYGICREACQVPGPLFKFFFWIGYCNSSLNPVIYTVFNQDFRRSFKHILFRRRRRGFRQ

[4] = target: T4, Alpha-1A adrenergic receptor (Homo sapiens, UniProt P35348); test: Affinity to Alpha-1 adrenergic receptor determined by radioligand binding techniques from rat-1 fibroblasts membranes
T4 sequence (P35348 whole entry): T2 sequence (whole entry)

[5] = target: T5, Alpha-1B adrenergic receptor (Homo sapiens, UniProt P35368); test: Affinity to human Alpha-1B adrenergic receptor determined by radioligand binding techniques from rat-1 fibroblasts membranes
T5 sequence (P35368 whole entry): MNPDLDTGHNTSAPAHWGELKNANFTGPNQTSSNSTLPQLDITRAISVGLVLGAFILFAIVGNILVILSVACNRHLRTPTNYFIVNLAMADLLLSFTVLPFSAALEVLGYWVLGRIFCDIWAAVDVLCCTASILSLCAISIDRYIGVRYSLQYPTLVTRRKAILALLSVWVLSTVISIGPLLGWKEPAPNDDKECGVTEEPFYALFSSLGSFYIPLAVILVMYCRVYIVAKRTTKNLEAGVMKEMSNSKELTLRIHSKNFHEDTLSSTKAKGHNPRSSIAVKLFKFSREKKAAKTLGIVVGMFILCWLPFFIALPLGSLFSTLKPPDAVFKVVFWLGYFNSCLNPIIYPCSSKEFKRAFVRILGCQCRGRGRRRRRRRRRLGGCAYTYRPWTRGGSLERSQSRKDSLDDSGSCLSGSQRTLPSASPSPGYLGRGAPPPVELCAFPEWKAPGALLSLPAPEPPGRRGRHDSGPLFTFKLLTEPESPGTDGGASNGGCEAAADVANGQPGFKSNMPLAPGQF

[6] = target: T4, Alpha-1A adrenergic receptor; test: Agonist potency at Alpha-1 adrenergic receptor assayed in rat-1 fibroblasts expressing human Alpha-1 adrenergic receptor; format: functional; how it was run: as §1
[7] = target: T6, Alpha-1D adrenergic receptor (Homo sapiens, UniProt P25100); test: Agonist potency at Alpha-1D adrenergic receptor assayed in rat-1 fibroblasts expressing human Alpha-1D adrenergic receptor; format: functional; how it was run: as §1
T6 sequence (P25100 whole entry): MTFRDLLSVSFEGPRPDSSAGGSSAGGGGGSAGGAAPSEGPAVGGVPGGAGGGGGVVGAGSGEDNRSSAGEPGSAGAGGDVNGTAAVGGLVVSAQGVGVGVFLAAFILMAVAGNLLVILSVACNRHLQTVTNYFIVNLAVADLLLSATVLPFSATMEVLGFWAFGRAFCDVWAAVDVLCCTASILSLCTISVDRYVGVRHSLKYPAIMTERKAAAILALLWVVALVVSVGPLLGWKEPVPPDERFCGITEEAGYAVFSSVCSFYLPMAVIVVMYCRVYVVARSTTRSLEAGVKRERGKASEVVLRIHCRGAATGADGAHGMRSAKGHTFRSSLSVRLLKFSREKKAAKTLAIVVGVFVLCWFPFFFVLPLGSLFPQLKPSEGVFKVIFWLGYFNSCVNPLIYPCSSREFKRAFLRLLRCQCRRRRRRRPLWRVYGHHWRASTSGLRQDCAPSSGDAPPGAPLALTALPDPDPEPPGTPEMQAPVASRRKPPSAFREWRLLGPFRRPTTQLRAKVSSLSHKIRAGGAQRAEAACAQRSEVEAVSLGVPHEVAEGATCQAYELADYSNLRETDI

[8] = target: T7, Alpha-2A adrenergic receptor (Homo sapiens) (UniProt P08913); test: Efficacy as percentage of the maximal effect observed for nonselective agonist UK-14304 in CHO cells expressing human Alpha-2A adrenergic receptor; format: functional, cell-based
T7 sequence (whole entry): T1 sequence (P08913 whole entry)

[9] = target: T8, Alpha-2C adrenergic receptor (Homo sapiens, UniProt P18825); test: Agonist potency at Alpha-2C adrenergic receptor assayed in CHO cells expressing human Alpha-2C adrenergic receptor; format: functional, cell-based
T8 sequence (P18825 whole entry): T3 sequence (whole entry)

[10] = target: T5, Alpha-1B adrenergic receptor; test: Agonist potency at Alpha-1B adrenergic receptor expressed in rat-1 fibroblasts; format: functional
[11] = target: T1, Alpha-2A adrenergic receptor; test: Affinity to human Alpha-2A adrenergic receptor determined by radioligand binding techniques from chinese hamster ovary (CHO) cells; format: cell-based
[12] = target: T6, Alpha-1D adrenergic receptor; test: Affinity to human Alpha-1D adrenergic receptor determined by radioligand binding techniques from rat-1 fibroblasts membranes
[13] = target: T8, Alpha-2C adrenergic receptor; test: Affinity to human Alpha-2C adrenergic receptor determined by radioligand binding techniques from chinese hamster ovary (CHO) cells; format: cell-based
[14] = target: T9, Alpha-2B adrenergic receptor (Homo sapiens, UniProt P18089); test: Affinity to human Alpha-2B adrenergic receptor determined by radioligand binding techniques from chinese hamster ovary (CHO) cells; format: cell-based
T9 sequence (P18089 whole entry): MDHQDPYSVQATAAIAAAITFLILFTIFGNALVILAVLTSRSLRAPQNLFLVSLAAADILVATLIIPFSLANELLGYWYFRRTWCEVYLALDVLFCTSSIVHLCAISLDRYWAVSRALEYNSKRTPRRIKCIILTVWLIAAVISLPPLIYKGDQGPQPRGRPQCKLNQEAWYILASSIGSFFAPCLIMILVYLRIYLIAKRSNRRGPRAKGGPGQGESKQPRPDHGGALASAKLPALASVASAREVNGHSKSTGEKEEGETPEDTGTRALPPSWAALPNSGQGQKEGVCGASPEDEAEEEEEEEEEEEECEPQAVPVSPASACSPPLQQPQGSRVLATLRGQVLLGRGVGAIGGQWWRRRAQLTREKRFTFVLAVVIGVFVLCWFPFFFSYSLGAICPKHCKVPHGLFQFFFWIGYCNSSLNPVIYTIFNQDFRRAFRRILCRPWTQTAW

EC50 [1]	Max [3] [%]	Ki [4] [µM]	Ki [5] [µM]	EC50 [6] [µM]	EC50 [7] [µM]	Max [8] [%]	EC50 [9] [µM]	EC50 [10] [µM]	SMILES	Max [2] [%]	Ki [11] [µM]	Ki [12] [µM]	Ki [13] [µM]	Ki [14] [µM]
> 10 µM	87	1.12	11.2	0.158	> 100	34	2	> 100	CS(=O)(=O)Nc1ccc(F)c([C@@H](O)CN)c1 [NS-49]	109	–	–	–	–
> 10 µM	69	0.617	2.14	> 100	> 100	29	6.31	> 100	O=S1(=O)CCCc2cccc(NCC3=NCCN3)c21	–	0.794	> 15.8	2.69	–
–	–	–	–	–	–	88	–	–	Cc1cc(C(C)(C)C)c(O)c(C)c1CC1=NCCN1	–	–	–	–	–

SMILES	EC50 [1]	Max [3] [%]	Ki [4] [µM]	Ki [5] [µM]	EC50 [6] [µM]	EC50 [7] [µM]	Max [8] [%]	EC50 [9] [µM]	EC50 [10] [µM]	Max [2] [%]	Ki [11] [µM]	Ki [12] [µM]	Ki [13] [µM]	Ki [14] [µM]
COc1ccc(S(C)(=O)=O)c(NCC2=NCCN2)c1	> 10 µM and 3.31 µM	49	1.62	4.57	0.0141	> 100	16	–	> 100	102	3.63	7.59	> 5.01	> 6.31
